# In article PMC6980386 (Traffic (Copenhagen, Denmark), 2019):
# “Also recorded” adds a separate entry of the source.
# Key:
# FL huCD4 R3A = FL huCD4 R3A (Homo sapiens, UniProt P01730, R3A); experiment: CADA down-modulation of cellular huCD4; format: cell-based
# In short: (§1)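 HEK293T cells, seeded overnight in DMEM with 10% serum, 1 mM sodium pyruvate and 0.075% NaHCO₃, were lipofected with full-length human CD4 (WT or mutant). Test compound in DMSO was added 6 h post-transfection as 1:5 serial dilutions (50–0.016 μM) for 48 h. Surface CD4 was stained with FITC/APC anti-CD4 (SK3) and read by flow cytometry. IC50 is 50% of the untreated signal, from four-parameter fits of ≥3 replicate experiments. FC is mutant/WT mean IC50.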
# FL huCD4 P6A = FL huCD4 P6A (Homo sapiens, UniProt P01730, P6A); experiment: CADA down-modulation of cellular huCD4; format: cell-based
# In short: as §1
# FL huCD4 H9A = FL huCD4 H9A (Homo sapiens, UniProt P01730, H9A); experiment: CADA down-modulation of cellular huCD4; format: cell-based
# In short: as §1
# FL huCD4 L11A = FL huCD4 L11A (Homo sapiens, UniProt P01730, L11A); experiment: CADA down-modulation of cellular huCD4; format: cell-based
# In short: as §1
# FL huCD4 V13A = FL huCD4 V13A (Homo sapiens, UniProt P01730, V13A); experiment: CADA down-modulation of cellular huCD4; format: cell-based
# In short: as §1
# FL huCD4 A21V = FL huCD4 A21V (Homo sapiens, UniProt P01730, A21V); experiment: CADA down-modulation of cellular huCD4; format: cell-based
# In short: as §1
# FL huCD4 A22V = FL huCD4 A22V (Homo sapiens, UniProt P01730, A22V); experiment: CADA down-modulation of cellular huCD4; format: cell-based
# In short: as §1
# FL huCD4 V28A = FL huCD4 V28A (Homo sapiens, UniProt P01730, V28A); experiment: CADA down-modulation of cellular huCD4; format: cell-based
# In short: as §1
# FL huCD4 G31A = FL huCD4 G31A (Homo sapiens, UniProt P01730, G31A); experiment: CADA down-modulation of cellular huCD4; format: cell-based
# In short: as §1
# huCD4_1–32-YFP WT = huCD4_1–32-YFP WT (Homo sapiens, UniProt P01730); experiment: CADA inhibition of huCD4_1–32-YFP secretion; format: cell-based
# In short: (§2)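 HEK293T cells were grown in DMEM with 10% FBS and 10 mM HEPES, seeded and left to adhere overnight, then transiently transfected with plasmid by Lipofectamine. Test compound was added 6 h after transfection as a 1:5 serial dilution (50 to 0.016 μM) for 48 h. Secreted YFP in the supernatant was captured on GFP-Trap magnetic beads for 1 h, washed with PBS and measured by flow cytometry. IC50 is the concentration that halves the signal relative to the untreated control, taken from a four-parameter fit of at least three replicate experiments. FC is the mutant mean IC50 divided by the WT mean IC50.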
# huCD4_1–32-YFP F7A = huCD4_1–32-YFP F7A (Homo sapiens, UniProt P01730, F7A); experiment: CADA inhibition of huCD4_1–32-YFP secretion; format: cell-based
# In short: (§3)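 HEK293T cells were lipofected with human CD4 residues 1–32 fused to the N-terminus of YFP (secreted, no membrane anchor). Test compound was added 6 h post-transfection as 1:5 serial dilutions (50–0.016 μM) for 48 h. Supernatant was captured on GFP-Trap magnetic beads for 1 h, washed in PBS, and YFP was read by flow cytometry. IC50 is 50% of the untreated control, from four-parameter fits of ≥3 replicate experiments. FC is mutant/WT mean IC50.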
# huCD4_1–32-YFP L10A = huCD4_1–32-YFP L10A (Homo sapiens, UniProt P01730, L10A); experiment: CADA inhibition of huCD4_1–32-YFP secretion; format: cell-based
# In short: as §2
# huCD4_1–32-YFP A17V = huCD4_1–32-YFP A17V (Homo sapiens, UniProt P01730, A17V); experiment: CADA inhibition of huCD4_1–32-YFP secretion; format: cell-based
# In short: as §3
# huCD4_1–32-YFP L18A = huCD4_1–32-YFP L18A (Homo sapiens, UniProt P01730, L18A); experiment: CADA inhibition of huCD4_1–32-YFP secretion; format: cell-based
# In short: as §2
# huCD4_1–32-YFP L19A = huCD4_1–32-YFP L19A (Homo sapiens, UniProt P01730, L19A); experiment: CADA inhibition of huCD4_1–32-YFP secretion; format: cell-based
# In short: as §2
# huCD4_1–32-YFP A22V = huCD4_1–32-YFP A22V (Homo sapiens, UniProt P01730, A22V); experiment: CADA inhibition of huCD4_1–32-YFP secretion; format: cell-based
# In short: as §3
# huCD4_1–32-YFP G31A = huCD4_1–32-YFP G31A (Homo sapiens, UniProt P01730, G31A); experiment: CADA inhibition of huCD4_1–32-YFP secretion; format: cell-based
# In short: as §3
# FL huCD4 R8K = FL huCD4 R8K (Homo sapiens, UniProt P01730, R8K); experiment: CADA down-modulation of cellular huCD4; format: cell-based; settings: HEK293T, 48h
# In short: as §1
# FL huCD4 Q15N = FL huCD4 Q15N (Homo sapiens, UniProt P01730, Q15N); experiment: CADA down-modulation of cellular huCD4; format: cell-based; settings: HEK293T, 48h
# In short: as §1
# FL huCD4 P20L = FL huCD4 P20L (Homo sapiens, UniProt P01730, P20L); experiment: CADA down-modulation of cellular huCD4; format: cell-based; settings: HEK293T, 48h
# In short: as §1
# FL huCD4 K33A = FL huCD4 K33A (Homo sapiens, UniProt P01730, K33A); experiment: CADA down-modulation of cellular huCD4; format: cell-based; settings: HEK293T, 48h
# In short: as §1
# [1] = target: truncated huCD4 D1D2 A17V (Homo sapiens, UniProt P01730, A17V); experiment: Cell-free in vitro translation and translocation; format: biochemical; settings: 15 μM CADA
# In short: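 Truncated huCD4 D1D2 (lacking glycosylation sites and membrane anchor) was made by PCR and transcribed with T7. Proteinase K protection ran 30 min on ice and was quenched with PMSF. Products were separated by SDS-PAGE and imaged by phosphor imaging. The SP-cleaved band was normalised to the matching control. Data are from 2–5 independent experiments, compared with WT by Welch t test.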
# mouse CD4 (mCD4) = settings: cell surface expression of mCD4; cited from earlier work
# [2] = + less, − more sensitive to CADA
# [3] = read-out: Cellular huCD4 IC50 (μM) Mean, HEK293T, CADA 48h
# [4] = read-out: Secreted YFP IC50 (μM) Mean, HEK293T, CADA 48h
smiles,measurement,setting,value
"C=C1CN(S(=O)(=O)c2ccc(C)cc2)CCCN(Cc2ccccc2)CCCN(S(=O)(=O)c2ccc(C)cc2)C1 [CADA, Cyclotriazadisulfonamide]",Cellular huCD4 FC (fold change of mean IC50 relative to WT),FL huCD4 R3A; [2],−1.1
same,IC50,FL huCD4 R3A; [3],0.47 µM
same,Cellular huCD4 FC (fold change of mean IC50 relative to WT),FL huCD4 P6A; [2],+1.8
same,IC50,FL huCD4 P6A; [3],0.96 µM
same,Cellular huCD4 FC (fold change of mean IC50 relative to WT),FL huCD4 H9A; [2],+1.1
same,IC50,FL huCD4 H9A; [3],0.62 µM
same,Cellular huCD4 FC (fold change of mean IC50 relative to WT),FL huCD4 L11A; [2],−4.5
same,IC50,FL huCD4 L11A; [3],0.12 µM
same,Cellular huCD4 FC (fold change of mean IC50 relative to WT),FL huCD4 V13A; [2],−3.9
same,IC50,FL huCD4 V13A; [3],0.14 µM
same,Cellular huCD4 FC (fold change of mean IC50 relative to WT),FL huCD4 A21V; [2],+1.6
same,IC50,FL huCD4 A21V; [3],0.87 µM
same,Cellular huCD4 FC (fold change of mean IC50 relative to WT),FL huCD4 A22V; [2],+1.5
same,IC50,FL huCD4 A22V; [3],0.79 µM
same,Cellular huCD4 FC (fold change of mean IC50 relative to WT),FL huCD4 V28A; [2],1.00
same,IC50,FL huCD4 V28A; [3],0.54 µM
same,Cellular huCD4 FC (fold change of mean IC50 relative to WT),FL huCD4 G31A; [2],+1.3
same,IC50,FL huCD4 G31A; [3],0.72 µM
same,Secreted YFP FC (fold change of mean IC50 relative to WT),huCD4_1–32-YFP WT; [2],1.00
same,IC50,huCD4_1–32-YFP WT; [4],1.27 µM
same,Secreted YFP FC (fold change of mean IC50 relative to WT),huCD4_1–32-YFP F7A; [2],−2.8
same,IC50,huCD4_1–32-YFP F7A; [4],0.46 µM
same,Secreted YFP FC (fold change of mean IC50 relative to WT),huCD4_1–32-YFP L10A; [2],−2.1
same,IC50,huCD4_1–32-YFP L10A; [4],0.6 µM
same,Secreted YFP FC (fold change of mean IC50 relative to WT),huCD4_1–32-YFP A17V; [2],>+39
same,IC50,huCD4_1–32-YFP A17V; [4],> 50 µM
same,Secreted YFP FC (fold change of mean IC50 relative to WT),huCD4_1–32-YFP L18A; [2],−1.9
same,IC50,huCD4_1–32-YFP L18A; [4],0.67 µM
same,Secreted YFP FC (fold change of mean IC50 relative to WT),huCD4_1–32-YFP L19A; [2],+3.6
same,IC50,huCD4_1–32-YFP L19A; [4],4.57 µM
same,Secreted YFP FC (fold change of mean IC50 relative to WT),huCD4_1–32-YFP A22V; [2],+1.2
same,IC50,huCD4_1–32-YFP A22V; [4],1.58 µM
same,Secreted YFP FC (fold change of mean IC50 relative to WT),huCD4_1–32-YFP G31A; [2],+2.0
same,IC50,huCD4_1–32-YFP G31A; [4],2.56 µM
same,sensitivity to CADA,FL huCD4 R8K,restored full sensitivity to CADA
same,sensitivity to CADA,FL huCD4 Q15N,partially restored CADA sensitivity
same,sensitivity to CADA,FL huCD4 P20L,completely resistant to CADA
same,IC50,FL huCD4 K33A,> 50000 nM
same,inhibitory effect of CADA on protein translocation compared to WT,[1],significantly reduced
same,sensitivity of mouse CD4 to CADA,mouse CD4 (mCD4),not affected by CADA; also recorded: completely resistant to CADA
